The source made the active and inactive calls. No cut-off for these calls is given here.
Assays:
MCF7 [1] = assay: Cytotoxicity against human MCF7 cells assessed as cell viability at 100 uM after 48 hrs by MTT assay relative to control; assay type: functional; conditions: read-out: Activity
In short: (§1)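 Cells in exponential growth were seeded at 5 × 10⁴ cells/mL, held 24 h at 37 °C, then exposed to compound for 48 h. MTT was added to 1 mg/mL final for 2 h. Formazan was dissolved in DMSO and read at 570 nm, with 620 nm background subtraction. Final DMSO ≤1.0%; viability reported as percentage of control.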

HT-29 [2] = assay: Cytotoxicity against human HT-29 cells assessed as cell viability at 100 uM after 48 hrs by MTT assay relative to control; assay type: functional; conditions: read-out: Activity; in short: as §1
PC-3 [3] = assay: Cytotoxicity against human PC-3 cells assessed as cell viability at 100 uM after 48 hrs by MTT assay relative to control; assay type: functional; conditions: read-out: Activity; in short: as §1
THP-1 [4] = assay: Antiinflammatory activity in LPS-stimulated human THP-1 cells assessed as suppression of COX-2 mRNA expression at 100 uM incubated for 24 hrs by ELISA relative to control; assay type: functional; conditions: in the assay text read “by qPCR” for “by ELISA”
In short: (§2)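 THP-1 monocytes plated at 1 × 10⁶ cells/mL, differentiated with 10 ng/mL PMA for 24 h, then rested 24 h in PMA-free medium. Cells were treated with compound and LPS stimulation. COX mRNA was quantified by qPCR with TaqMan probes against β-actin as housekeeping gene. Compound stocks in DMSO, final DMSO ≤1.0%.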

[5] = Inhibition of LPS-induced TNF alpha mRNA expression in mouse RAW264.7 cells at 50 uM by RT-qPCR analysis relative to control; assay type: functional
In short: (§3)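 RAW264.7 cells were kept in high-glucose DMEM with 10% FBS. They were treated with compound alongside LPS stimulation. iNOS, TNF-α and IL-1β mRNA were quantified by qPCR using TaqMan probes, with β-actin as housekeeping gene, and expressed relative to LPS control. Final DMSO ≤1.0%.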

[6] = Inhibition of LPS-induced TNF alpha mRNA expression in mouse RAW264.7 cells at 20 uM by RT-qPCR analysis relative to control; assay type: functional; in short: as §3
[7] = Inhibition of LPS-induced IL-1 beta mRNA expression in mouse RAW264.7 cells at 20 uM by RT-qPCR analysis relative to control; assay type: functional; in short: as §3
RAW264.7 [8] = assay: Inhibition of LPS-induced iNOS mRNA expression in mouse RAW264.7 cells assessed as downregulation of iNOS mRNA expression at 50 uM by RT-qPCR analysis relative to control; assay type: functional, cell-based; in short: as §3
[9] = Inhibition of LPS-induced IL-1 beta mRNA expression in mouse RAW264.7 cells at 50 uM by RT-qPCR analysis relative to control; assay type: functional; in short: as §3
THP-1 [10] = assay: Antiinflammatory activity in LPS-stimulated human THP-1 cells assessed as suppression of PGE2 release at 100 uM incubated for 24 hrs by ELISA relative to control; assay type: functional
In short: (§4)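 THP-1 monocytes were differentiated with PMA (10 ng/mL, 24 h) and rested 24 h PMA-free. They were then given compound alongside 1 µg/mL LPS for 24 h. PGE₂ in supernatants was measured by ELISA and normalised to the BCA total protein of viable cells. Final DMSO ≤1.0%; at least three independent biological replicates.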

RAW264.7 [11] = assay: Inhibition of LPS-induced NO release in mouse RAW264.7 cells at 50 uM when treated with compound and LPS simultaneously measured after 24 hrs by Griess reagent based assay relative to control; assay type: functional
In short: (§5)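 RAW264.7 cells were plated at 4 × 10⁵ cells/mL in phenol-free medium and left 24 h. They then received compound together with LPS (1 µg/mL) for 24 h. Nitrite in supernatants was measured by the Griess reaction and normalised to BCA total protein of viable cells. 1400W at 20 µM served as positive control.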

[12] = target: COX-1 (Prostaglandin G/H synthase 1) (Homo sapiens, UniProt P23219); assay: Inhibition of human recombinant COX-1 at 10 uM using arachidonic acid as substrate preincubated for 10 mins followed by substrate addition relative to control; conditions: recombinant COX-1, probe arachidonic acid
Chain of COX-1 (Prostaglandin G/H synthase 1) (P23219 whole entry): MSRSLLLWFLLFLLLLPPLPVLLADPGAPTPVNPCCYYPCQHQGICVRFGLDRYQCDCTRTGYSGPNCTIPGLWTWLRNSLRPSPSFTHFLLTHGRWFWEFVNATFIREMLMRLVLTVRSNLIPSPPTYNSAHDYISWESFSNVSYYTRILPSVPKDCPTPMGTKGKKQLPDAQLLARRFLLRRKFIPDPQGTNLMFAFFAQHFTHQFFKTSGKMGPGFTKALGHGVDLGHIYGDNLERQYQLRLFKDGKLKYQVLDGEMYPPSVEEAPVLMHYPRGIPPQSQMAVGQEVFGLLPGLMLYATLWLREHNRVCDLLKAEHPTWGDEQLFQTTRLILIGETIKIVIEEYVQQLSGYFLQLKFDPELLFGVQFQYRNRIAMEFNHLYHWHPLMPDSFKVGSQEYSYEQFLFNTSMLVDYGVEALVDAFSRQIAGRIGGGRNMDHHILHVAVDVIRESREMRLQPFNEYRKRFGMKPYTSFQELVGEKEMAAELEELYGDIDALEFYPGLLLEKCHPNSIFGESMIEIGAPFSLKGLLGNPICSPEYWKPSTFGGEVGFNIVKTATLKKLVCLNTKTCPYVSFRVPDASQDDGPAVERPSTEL

[13] = target: T1, Prostaglandin G/H synthase 2 (Homo sapiens) (UniProt P35354); assay: Inhibition of human recombinant COX-2 at 1 uM using arachidonic acid as substrate preincubated for 10 mins followed by substrate addition relative to control
T1 sequence (whole entry): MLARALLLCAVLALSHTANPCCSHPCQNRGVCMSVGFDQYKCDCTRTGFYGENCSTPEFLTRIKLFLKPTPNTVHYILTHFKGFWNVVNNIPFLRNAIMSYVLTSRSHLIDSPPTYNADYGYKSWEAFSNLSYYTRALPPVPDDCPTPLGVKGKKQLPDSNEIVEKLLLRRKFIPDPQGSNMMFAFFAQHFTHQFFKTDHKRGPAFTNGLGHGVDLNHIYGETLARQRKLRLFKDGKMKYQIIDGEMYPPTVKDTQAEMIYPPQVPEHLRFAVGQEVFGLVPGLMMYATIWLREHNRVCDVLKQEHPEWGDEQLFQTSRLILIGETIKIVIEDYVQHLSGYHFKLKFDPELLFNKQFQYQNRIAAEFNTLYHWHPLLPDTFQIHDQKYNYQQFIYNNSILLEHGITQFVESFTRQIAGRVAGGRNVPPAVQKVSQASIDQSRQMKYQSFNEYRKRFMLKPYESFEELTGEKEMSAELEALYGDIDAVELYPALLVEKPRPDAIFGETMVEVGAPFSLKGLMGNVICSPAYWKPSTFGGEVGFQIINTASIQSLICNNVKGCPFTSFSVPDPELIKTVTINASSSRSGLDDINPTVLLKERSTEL

RAW264.7 [14] = assay: Inhibition of LPS-induced NO release in mouse RAW264.7 cells at 20 uM when treated with compound and LPS simultaneously measured after 24 hrs by Griess reagent based assay relative to control; assay type: functional; in short: as §5
THP-1 [15] = assay: Antiinflammatory activity in LPS-stimulated human THP-1 cells assessed as suppression of PGE2 release at 50 uM incubated for 24 hrs by ELISA relative to control; assay type: functional; in short: as §4
THP-1 [16] = assay: Antiinflammatory activity in LPS-stimulated human THP-1 cells assessed as suppression of COX-2 mRNA expression at 50 uM incubated for 24 hrs by ELISA relative to control; assay type: functional; conditions: in the assay text read “by qPCR” for “by ELISA”; in short: as §2
[17] = Inhibition of LPS-induced iNOS mRNA expression in mouse RAW264.7 cells assessed as downregulation of iNOS mRNA expression at 20 uM by RT-qPCR analysis relative to control; assay type: functional; in short: as §3
MCF7 [18] = assay: Inhibition of colony formation in human MCF7 cells assessed as decrease in colonies incubated for 14 days by crystal violet staining based clonogenic assay; assay type: functional, cell-based; conditions: time 14.0 day
In short: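 MCF-7 cells seeded at 5 × 10² per well were allowed to attach for 24 h. Compound was then applied at increasing concentrations, with medium and compound renewed every 2 days for 14 days. Colonies were fixed in 75% methanol/25% acetic acid for 30 min, stained with 0.5% crystal violet for 30 min, and counted.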

MCF7 [19] = assay: Cytotoxicity against human MCF7 cells assessed as inhibition of cell growth after 48 hrs by SRB assay; assay type: functional, cell-based; conditions: MCF7, 48 h
In short: (§6)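 Cells seeded at 5 × 10⁴ cells/mL were held 24 h, then treated 48 h across final concentrations of 0–200 µM. They were fixed with 10% TCA for 1 h at 4 °C and stained with 0.04% SRB for 30 min. Bound dye was washed with 1% acetic acid, solubilised in 10 mM Tris base (pH 10.5) and read at 565 nm. IC50 derived from concentration–response curves.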

HUVEC = assay: Cytotoxicity against human HUVEC cells assessed as inhibition of cell growth after 48 hrs by SRB assay; assay type: cell-based; in short: as §6
HT-29 [20] = assay: Cytotoxicity against human HT-29 cells assessed as inhibition of cell growth after 48 hrs by SRB assay; assay type: functional, cell-based; conditions: HT-29, 48 h; in short: as §6
MCF7 [21] = assay: Induction of apoptosis in human MCF7 cells assessed as increase in BAX/Bcl-2 ratio at 10 to 25 uM measured after 24 hrs by Western blot analysis; conditions: dose 10-25 µM
MCF7 [22] = assay: Induction of apoptosis in human MCF7 cells assessed as downregulation of Bcl-2 protein expression at 10 to 25 uM measured after 24 hrs by Western blot analysis; conditions: dose 10-25 µM
PC-3 [23] = assay: Cytotoxicity against human PC-3 cells assessed as inhibition of cell growth after 48 hrs by SRB assay; assay type: functional, cell-based; conditions: PC-3, 48 h; in short: as §6
MCF7 [24] = assay: Induction of apoptosis in human MCF7 cells assessed as upregulation of BAX protein expression measured after 24 hrs by Western blot analysis; assay type: functional, cell-based
In short: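 MCF-7 cells seeded at 1 × 10⁶ cells/mL were exposed to compound for 24 h and lysed in RIPA buffer. Lysates were quantified by BCA, equally loaded, and run on a 12% SDS gel with 4% stacking gel. Blots were probed at 4 °C for BAX, BCL-2 and β-actin, then with HRP secondary, and detected by chemiluminescence. Band densitometry reported as relative change versus control.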

| SMILES | viability at 100 µM (MCF7 [1]) [%] | viability at 100 µM (HT-29 [2]) [%] | viability at 100 µM (PC-3 [3]) [%] | further results |
| --- | --- | --- | --- | --- |
| CCOc1cc(NS(=O)(=O)c2ccccc2[N+](=O)[O-])ccc1NS(C)(=O)=O | 139 | 133 | 77.9 |  |
| CCOc1cc(NS(=O)(=O)c2cccc([N+](=O)[O-])c2)ccc1NS(C)(=O)=O | 127 | 116 | 75.5 |  |
| CC(C)Oc1cc(NC(=O)c2ccc([N+](=O)[O-])cc2)ccc1NS(C)(=O)=O | 101 | 124 | 81 |  |
| CC(C)Oc1cc(NS(=O)(=O)c2ccc([N+](=O)[O-])cc2)ccc1NS(C)(=O)=O | 57.9 | 75.4 | 91.4 |  |
| COc1ccc(S(=O)(=O)Nc2ccc(NS(C)(=O)=O)c(OC(C)C)c2)cc1 | 130 | 102 | 68.6 |  |
| CS(=O)(=O)Nc1ccc(NC(=O)c2ccc(C(N)=O)cc2)cc1Oc1ccccc1 | 53.1 | 64.4 | 88.7 |  |
| CC(C)Oc1cc(NC(=O)c2ccc(F)cc2)ccc1NS(C)(=O)=O | 110 | 49.6 | 79.4 | Activity (THP-1 [4]): 61%; inhibition at 50 µM [5]: 57%; inhibition at 20 µM [6]: 44%; inhibition at 20 µM [7]: 45%; inhibition (RAW264.7 [8]): Active; inhibition at 50 µM [9]: 51%; Activity (THP-1 [10]): 68%; inhibition at 50 µM (RAW264.7 [11]): 46.4%; inhibition at 10 µM [12]: 27.2%; inhibition [13]: 72.8%; inhibition at 20 µM (RAW264.7 [14]): 43%; Activity (THP-1 [15]): 67%; Activity (THP-1 [16]): 53%; inhibition at 20 µM [17]: 40% |
| CS(=O)(=O)Nc1ccc(NC(=O)c2ccc(F)cc2)cc1Oc1ccccc1 | 22.2 | 33.1 | 24.8 | inhibition (MCF7 [18]): Dose-Dependent Effect; IC50 (MCF7 [19]): 11.3 µM; IC50 (HUVEC): > 200 µM; IC50 (HT-29 [20]): 9.24 µM; Activity (MCF7 [21]): Active; Activity (MCF7 [22]): Active; IC50 (PC-3 [23]): > 100 µM; Activity (MCF7 [24]): Dose-Dependent Effect |
| CCOc1cc(NS(=O)(=O)c2ccc([N+](=O)[O-])cc2)ccc1NS(C)(=O)=O | 119 | 118 | 65.7 | Activity (THP-1 [4]): 60%; inhibition at 50 µM [5]: 22%; inhibition at 20 µM [6]: 46%; inhibition at 20 µM [7]: 39%; inhibition at 50 µM [9]: 22%; Activity (THP-1 [10]): 44%; inhibition at 50 µM (RAW264.7 [11]): 68%; inhibition at 10 µM [12]: 21%; inhibition [13]: 88%; inhibition at 20 µM (RAW264.7 [14]): 40.7%; Activity (THP-1 [15]): 77%; Activity (THP-1 [16]): 47% |
| CCOc1cc(NC(=O)c2ccc([N+](=O)[O-])cc2)ccc1NS(C)(=O)=O | 116 | 114 | 84.8 |  |
| CCOc1cc(NC(=O)c2ccccc2[N+](=O)[O-])ccc1NS(C)(=O)=O | 122 | 112 | 100 |  |
| COc1ccc(C(=O)Nc2ccc(NS(C)(=O)=O)c(OC(C)C)c2)cc1 | 153 | 67.9 | 65.8 |  |
| COc1cccc2c1C(=O)c1c(O)c3c(c(O)c1C2=O)C[C@@](O)(C(=O)CO)C[C@@H]3O[C@H]1C[C@H](N)[C@H](O)[C@H](C)O1 [DOXORUBICIN] | 14.1 | 21 | 11.8 | IC50 (MCF7 [19]): 0.16 µM; IC50 (HUVEC): 0.1 µM; IC50 (HT-29 [20]): 0.15 µM; IC50 (PC-3 [23]): 16.9 µM |
| CCOc1cc(NC(=O)c2cccc([N+](=O)[O-])c2)ccc1NS(C)(=O)=O | 90.8 | 70.4 | 90.2 |  |
| CCOc1cc(NC(=O)c2ccc(F)cc2)ccc1NS(C)(=O)=O | 64.4 | 80.1 | 90 |  |
| CC(C)Oc1cc(NS(=O)(=O)c2ccc(F)cc2)ccc1NS(C)(=O)=O | 130 | 92.9 | 75.5 |  |
| CC(C)Oc1cc(NC(=O)c2ccc(C(N)=O)cc2)ccc1NS(C)(=O)=O | 61.9 | 79.4 | 49.8 |  |
| COc1ccc(C(=O)Nc2ccc(NS(C)(=O)=O)c(OC(C)C)c2)c([N+](=O)[O-])c1 | 63.5 | 111 | 94.2 |  |
